From PubChem BioAssay
Most compounds without a hit are left out; they make up all but 1.6% or so of the library.
PfGluPho inh: PfG6PD (Plasmodium falciparum) enzyme inhibition | PfGluPho enzyme, NADPH resazurin-diaphorase fluorescence | inhibition, % at 20 µM | 350,000 tested, 0.78% active | AID 504690;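 active = inhibition reaching at least a set limit at 20 µM in the primary screen, cut at about 59% in these data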;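 note: 0% = DMSO wells with substrate and 100% = DMSO wells lacking glucose-6-phosphate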
ATG4B inh: blocks human ATG4B protease cleavage of LC3 substrate; AID 504462; 340,000 tested, 0.51% active; ATG4B cleavage of LC3-PLA2, NBD-HPC fluorescence, 1 h; Q9Y4P1; inhibition, % at 8.33 µM; in the data active = inhibition above about 40%
PKA-R1A activ: activates the PKA-R1A holoenzyme complex. 340,000 tested, 0.083% active. AID 504707. activation, % at 11.4 µM. PKA-R1A dissociation, Cy5-IP20 fluorescence polarization; scaled: DMSO 0%, 113 µM cGMP 100%;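 active = percent activation above the mean of all tested compounds plus 3 SD, cut at about 19% in these data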;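 note: higher means more PKAc released from R1A so a rise in polarization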
PKA-R2B act: activators of human PKA-R2B complex. P22694+P31323. PKA-R2B holoenzyme dissociation, Cy5-IP20 fluorescence polarization; R2B truncated from residue 108, S112A mutant; 0% DMSO only, 100% 113 µM cGMP. activation, % at 11.4 µM. 340,000 tested, 0.079% active. AID 504700;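 active = activation above a cutoff set at the mean over all compounds plus 3 SD, cut at about 18% in these data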;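 note: higher means more holoenzyme dissociation and a rise in polarization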
T cell HTS: T cell immune modulation candidate | 330,000 tested, 0.068% active | response (vesicle binding), % at 7 µM | AID 2052 | 2C CD8+ T cell-vesicle binding, flow cytometry; stronger effect = lower value;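 active = response, share of CD8 T cells binding vesicles, and their 90th percentile fluorescence all below set limits, cut at about 80% in these data, passing the limit was not always enough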;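 note: values below 100% mean blocked vesicle binding to the CD8+ T cells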
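Material: murine 2C transgenic CD8+ T lymphocytes / Also added: QL9-peptide-loaded Drosophila micro-vesicles bearing Ld, ICAM-1 and B7-1 / Schedule: binding step 1.5 h, 37 °C, antibody labelling 20 min, ice / Signal: flow cytometry, PE anti-B7-1 (FL2) versus Alexa647 anti-CD8 (FL8), PFA-fixed / Evaluation: percent CD8+ FL2 mean versus row control / Benchmarks: naked versus QL9-loaded vesicles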
HKDC1 inh: inhibitors of human hexokinase HKDC1; 340,000 tested, 0.16% active; inhibition, % at 20 µM; recombinant HKDC1, G6PDH/diaphorase resazurin coupled fluorescence; Q2TB90;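 active = inhibition above about 35% when tested at 20 µM, limit read from the data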;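 note: plate controls were DMSO wells with enzyme for no effect and DMSO wells lacking enzyme for full effect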
Target sequence (Q2TB90 whole entry, looked up): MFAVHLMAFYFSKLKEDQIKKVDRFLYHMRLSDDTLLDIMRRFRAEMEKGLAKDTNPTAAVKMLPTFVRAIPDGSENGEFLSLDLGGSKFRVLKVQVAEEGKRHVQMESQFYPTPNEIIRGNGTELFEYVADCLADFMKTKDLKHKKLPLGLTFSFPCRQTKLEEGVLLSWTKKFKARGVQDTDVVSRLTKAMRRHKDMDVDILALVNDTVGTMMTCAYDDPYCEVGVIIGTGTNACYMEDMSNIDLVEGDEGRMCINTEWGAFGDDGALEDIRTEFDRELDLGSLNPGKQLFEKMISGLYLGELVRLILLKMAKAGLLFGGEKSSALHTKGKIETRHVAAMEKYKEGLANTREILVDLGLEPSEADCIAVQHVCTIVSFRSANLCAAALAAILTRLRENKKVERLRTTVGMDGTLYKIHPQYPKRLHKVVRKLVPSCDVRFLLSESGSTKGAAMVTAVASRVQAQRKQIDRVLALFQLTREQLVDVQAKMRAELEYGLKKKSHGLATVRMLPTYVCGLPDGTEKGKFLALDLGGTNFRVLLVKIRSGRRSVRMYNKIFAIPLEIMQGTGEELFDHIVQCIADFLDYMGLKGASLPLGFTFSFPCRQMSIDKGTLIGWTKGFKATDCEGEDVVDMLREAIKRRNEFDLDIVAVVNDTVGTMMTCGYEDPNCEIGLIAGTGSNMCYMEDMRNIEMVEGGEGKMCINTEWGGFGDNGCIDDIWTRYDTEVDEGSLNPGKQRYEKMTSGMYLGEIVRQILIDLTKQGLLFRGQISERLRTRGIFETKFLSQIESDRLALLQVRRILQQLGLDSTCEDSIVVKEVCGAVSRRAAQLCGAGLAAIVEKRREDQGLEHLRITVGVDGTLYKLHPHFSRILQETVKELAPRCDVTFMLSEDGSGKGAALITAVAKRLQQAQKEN
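System: Recombinant HKDC1 hexokinase | Amount: HKDC1 at 5 µg/mL | Reagent: Glucose with 1 mM ATP | Doses: Single 20 µM dose | Incubation: Reaction time 90 min, room temperature, protected from light | Signal: Coupled resazurin fluorescence, excitation 525 nm, emission 613 nm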
PfG6PD confirm: confirmation of Plasmodium falciparum G6PD inhibitors. recombinant PfGluPho, NADPH-diaphorase-resazurin fluorescence. shares compounds with PfGluPho inh. inhibition, % at 20 µM. 2,400 tested, 34% active;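 active = inhibition of at least 50% at 20 µM in any single replicate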;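 note: 0% = DMSO with substrate and 100% = DMSO lacking glucose-6-phosphate substrate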
Diaphorase 10uM: diaphorase inhibition or oxidation at 10 uM NADPH. shares compounds with PfGluPho inh. diaphorase-coupled resazurin reduction, fluorescence, NADPH 10 uM. inhibition, % at 20 µM. 820 tested, 39% active. AID 504862;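 active = average inhibition reaching 50% or more with the compound at 20 µM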;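 note: resorufin red fluorescence formed as diaphorase reduces resazurin using NADPH; 0% = DMSO with enzyme and 100% = DMSO without enzyme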
Diaphorase 30uM: inhibits diaphorase or oxidizes, flagging false PfG6PD hits. AID 504863. inhibition, % at 20 µM. 820 tested, 29% active. Diaphorase/resazurin coupled assay, resorufin fluorescence, 30 uM NADPH. shares compounds with PfGluPho inh;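 active = inhibition averaging 50% or more, tested at 20 µM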;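 note: 0% = DMSO with enzyme and 100% = DMSO wells lacking diaphorase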
The depositor's hits bear a star; i = inactive; . = no result given.

SMILES | PfGluPho inh | ATG4B inh | PKA-R1A activ | PKA-R2B act | T cell HTS | HKDC1 inh | PfG6PD confirm | others
C(=C\c1ccco1)/c1ccc2ccccc2n1 | 66.2* | 8.0 | . | . | 474.9 | -0.7 | 9.8
CCc1nc2nc(C)c(NS(=O)(=O)c3ccc(Cl)s3)c(=O)n2[nH]1 | -3.7 | 0.2 | 0.6 | 3.1 | 214.6 | 2.1 | .
CCOc1ccccc1NS(=O)(=O)c1cccs1 | 98.7* | -3.3 | -15.4 | -1.4 | 294.0 | -0.9 | 71.7* | Diaphorase 10uM=67.6*;Diaphorase 30uM=61.2*
CC(C)(C)OC(=O)NN1CC(=O)N2Cc3[nH]c4ccccc4c3C[C@H]2C1=O | 2.8 | -8.8 | -8.5 | 2.2 | 195.2 | -4.3 | .
CCOC(=O)c1c(NC(=O)c2ccccc2Cl)sc2c1CCc1ccccc1-2 | 72.2* | 6.6 | 1.5 | -16.7 | 88.8 | -0.9 | 28.2
COC(=O)C1OCOC2C(C(=O)OC)OCOC12 (stereo not drawn) | -11.6 | 0.5 | -4.2 | -0.7 | . | -8.4 | .
CC1CCCCC12NC(=S)N(c1ccccc1)N2 (stereo not drawn) | 60.1* | -4.0 | -3.1 | 3.0 | 578.0 | -1.9 | -8.1
O=C(Nc1ccccc1)/C(=C/c1ccc(O)cc1)NC(=O)c1ccco1 | 1.2 | 0.1 | 4.0 | -6.0 | 576.7 | -8.7 | .
O=C(Nc1cc(S(=O)(=O)N2CCOCC2)ccc1N1CCCCC1)c1ccc(Cl)cc1 | 80.1* | -0.5 | -11.5 | -7.2 | 404.7 | -5.3 | 39.8
CCSc1nnc(NC(=O)c2ccc3c(c2)OCO3)s1 | 85.3* | 10.8 | -11.3 | 4.4 | 455.7 | -0.9 | 73.9* | Diaphorase 10uM=68.4*;Diaphorase 30uM=67.8*
CN1CCc2c(sc(/N=C/c3c[nH]c4ccccc34)c2C(N)=O)C1 | 66.6* | -17.2 | . | . | 430.0 | 4.7 | -1.9
O=C1C=CC(=O)N1c1ccc2c(c1)Cc1cc(F)ccc1-2 | 83.8* | -6.4 | 2.6 | -9.3 | . | 1.5 | 44.8
CCCCN1C=C(C(=O)c2ccccc2)C(=O)CC1 | -11.3 | 7.8 | -8.6 | -8.9 | . | 1.3 | .
C[C@H](CO)N1C[C@H](C)[C@@H](CN(C)C(=O)NC2CCCCC2)Oc2ccc(NS(=O)(=O)c3ccc(F)cc3)cc2C1=O | 5.7 | -3.3 | 5.3 | -6.0 | 708.6 | -1.8 | .
COc1cc(C(=O)N2CCN(c3ccc([N+](=O)[O-])cc3)CC2)ccc1OCc1c(C)noc1C | 7.7 | -6.4 | -0.5 | -3.0 | 163.8 | 2.1 | .
Cc1ccc(/C=C/C(=O)OCC(=O)NCc2cccs2)o1 | 61.0* | 5.5 | 1.0 | 5.0 | 670.3 | -4.3 | 5.9
O=C(NCCCN1CCOCC1)c1sc2cc([N+](=O)[O-])ccc2c1Cl | 87.5* | -8.7 | -7.2 | 6.9 | 583.0 | 14.8 | 94.6* | Diaphorase 10uM=-22.2;Diaphorase 30uM=-20.9
CC(C)(C)NC(=O)COc1coc(CN2CCN(Cc3ccccc3)CC2)cc1=O | -14.7 | 4.2 | 0.6 | 0.1 | 439.4 | -3.2 | .
CC(C)c1ccc(NC(=O)COC(=O)C2CCCCC2)cc1 | 14.7 | -3.8 | -6.9 | -7.8 | 585.9 | 1.5 | .
COc1ccc(N/C=C2\CCc3ccccc3C2=O)cc1 | 90.5* | 13.4 | -5.7 | 0.7 | 124.8 | 33.2 | 45.9
O=C(CCCC(=O)N/N=C\c1ccccn1)N/N=C\c1ccccn1 | -8.5 | -4.3 | 11.6 | 0.8 | 441.2 | -4.8 | .
Cc1ccc(S(=O)(=O)NNC(=O)c2cccs2)c(C)c1 | -8.9 | 6.0 | 2.6 | -15.4 | 251.9 | 6.3 | .
COc1ccc(Cl)cc1C=CC=NNS(=O)(=O)c1ccc(C)cc1 | 11.9 | 0.5 | -3.2 | 3.0 | . | 2.4 | .
Cc1ccnc(NC(=O)c2sc3ccccc3c2Cl)c1 | 7.8 | 6.9 | 5.5 | -3.1 | 229.7 | -12.6 | .
Cc1n[nH]c2c([N+](=O)[O-])c(=O)[nH]c(=O)n12 | -6.2 | -7.5 | 7.5 | -4.1 | . | -1.5 | .
SMILES | PfGluPho inh | ATG4B inh | PKA-R1A activ | PKA-R2B act | T cell HTS | HKDC1 inh | PfG6PD confirm | others
O=C(CC(=O)N/N=C/c1c(F)cccc1Cl)NCc1ccccc1 | 77.4* | 0.1 | . | . | 461.1 | -1.6 | 67.1* | Diaphorase 10uM=62.4*;Diaphorase 30uM=51.7*
CC(C)c1nnc(NC(=O)c2ccc3ccccc3c2)s1 | 73.6* | 9.6 | -15.8 | 3.4 | 188.3 | -2.3 | 29.9
O=C(/C=C/c1cccs1)N1CCN(c2ccc(O)cc2)CC1 | 64.0* | -5.8 | -11.8 | 3.8 | 598.8 | -1.9 | 36.4
Cc1ccc2cccc(NS(=O)(=O)c3ccccc3)c2n1 | 139.2* | 0.9 | . | . | 230.9 | 4.1 | 105.1* | Diaphorase 10uM=102.5*;Diaphorase 30uM=79.9*
S=C(Nc1cccc2ccccc12)NC1CCCCC1 | 1.8 | -1.4 | -1.9 | -1.2 | 131.6 | -5.5 | .
Cc1ccc2c(c1)CO[C@]21O[C@H](CCO)C[C@H](O)[C@H]1O | 13.9 | . | 10.2 | 1.9 | . | . | .
N#CC1=C2SCN(Cc3ccco3)CN2C(=O)CC1c1ccc(Cl)cc1 (stereo not drawn) | 54.2 | 20.6 | 6.2 | 2.1 | 340.4 | 16.7 | .
CC1CCCN(S(=O)(=O)c2cccc(C(=O)OCC(=O)N(C)Cc3c(F)cccc3Cl)c2)C1 (stereo not drawn) | 5.3 | 5.9 | -7.7 | -5.5 | 216.2 | 0.0 | .
Cc1nnc(SCC(=O)Nc2cc(Cl)ccc2Cl)n1CC1CCCO1 (stereo not drawn) | -5.4 | -3.2 | -9.0 | -12.7 | 345.6 | -1.9 | .
O=S(=O)(c1ccc(=S)[nH]c1)N1CCCC1 | 59.8* | 4.3 | -2.0 | 2.2 | 287.2 | 8.8 | 40.6
CCC(C)c1ccccc1O (stereo not drawn) | 25.5 | 5.5 | -3.0 | -6.4 | 411.9 | -1.2 | .
Cc1cccc(C(=O)Nc2nnc(S(=O)(=O)N3CCC(C)CC3)s2)c1 | 70.1* | 4.3 | -4.3 | -6.7 | 94.0 | 0.9 | 22.8
COc1ccc(CN2C(=NC(=O)C3CC3)SC3CS(=O)(=O)CC32)cc1OC (stereo not drawn) | -6.6 | -3.9 | 0.2 | -5.9 | 247.4 | 4.3 | .
CC[C@@H]1C/C=C\Cc2ccccc2[C@H](C(=O)C[C@H](O)CC(C)=O)OC1=O | 5.8 | . | 4.2 | 0.0 | 263.8 | -5.2 | .
CCCCC[n+]1cccc2c3ccccc3ccc21 | 10.3 | 1.6 | -4.1 | -6.1 | 169.1 | -2.2 | .
